High-throughput results: PubChem BioAssay, The Scripps Research Institute Molecular Screening Center
TAAR1 antag – antagonists of human TAAR1; inhibition, % at 3 µM; hit rate 1.5% among 360,000; Q96RJ0; AID 624466; CHO RD-HGA16 TAAR1, Fluo-8 calcium fluorescence, antagonist;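 active means inhibition above a per-plate cutoff, the mean inhibition of test compounds on that plate plus 3 SD, cut at about 49% in these data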;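 further: 0% = DMSO plus EC80 beta-PEA response and 100% = DMSO alone without agonist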
Target sequence (Q96RJ0 whole entry, looked up): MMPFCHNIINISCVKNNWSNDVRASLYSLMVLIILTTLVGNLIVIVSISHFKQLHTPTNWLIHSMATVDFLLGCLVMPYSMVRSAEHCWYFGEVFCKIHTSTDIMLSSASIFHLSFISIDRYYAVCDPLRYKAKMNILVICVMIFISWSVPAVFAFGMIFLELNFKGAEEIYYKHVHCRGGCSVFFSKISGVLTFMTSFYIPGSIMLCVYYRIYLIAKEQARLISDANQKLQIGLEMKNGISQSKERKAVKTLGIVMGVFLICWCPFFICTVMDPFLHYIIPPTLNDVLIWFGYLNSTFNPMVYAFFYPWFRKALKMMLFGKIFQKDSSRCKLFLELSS
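Assay system: CHO-derived RD-HGA16 cells stably expressing human TAAR1 plus Gα16. Timing: 140 s kinetic read after compound, 140 s after agonist. Technique: kinetic Fluo-8 calcium fluorescence measurement. Measure: % inhibition of agonist calcium response.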
TAAR1 agonist – agonists of human TAAR1. hit rate 0.99% among 360,000. AID 624467. Q96RJ0. activation, % at 3 µM. CHO RD-HGA16 TAAR1, Fluo-8 calcium fluorescence; vehicle wells 0%, saturating PEA agonist 100%;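 active means activation above the mean activation of all test compounds in the run plus 3 SD, cut at about 38% in these data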
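Test system: RD-HGA16 (CHO) cells co-expressing Gα16 and hTAAR1 / Benchmarks: DMSO vehicle as 0%, PEA at EC100 as 100% / Repeats: no replicates (n 1) / Measure: % activation from peak over basal fluorescence ratio, DMSO-to-PEA scaled / Timing: 17-24 h plating, Fluo-8 75 min 37 °C, 30 min RT / Technique: kinetic Fluo-8 calcium fluorescence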
V1R ag counter – activates human V1a receptor in oxytocin agonist counter-screen; P37288; CHO-V1R cells, Fluo-8 calcium fluorescence, agonist mode; 0% DMSO, 100% 3 nM vasopressin; activation, % at 3 µM; hit rate 0.25% among 320,000; AID 2797;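 active means activation above the mean activation of all tested compounds plus 3 SD, per screening run, cut at about 20% in these data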;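 further: signal is peak over basal fluorescence ratio across a 100 second FLIPR read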
OXTR potentiate – potentiates the human oxytocin receptor response. hit rate 0.061% among 320,000. CHO-OTR cells, Fluo-8 calcium fluorescence, potentiator mode; 0% = oxytocin EC15, 100% = EC100. P30559. activation, % at 3 µM;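 active means activation above that plate's cutoff, the mean activation of tested compounds plus 3 SD, cut at about 6.6% in these data, passing the limit was not always enough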;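 further: 100% uses oxytocin at 75 nM as the full agonist control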
Target sequence (P30559 whole entry, looked up): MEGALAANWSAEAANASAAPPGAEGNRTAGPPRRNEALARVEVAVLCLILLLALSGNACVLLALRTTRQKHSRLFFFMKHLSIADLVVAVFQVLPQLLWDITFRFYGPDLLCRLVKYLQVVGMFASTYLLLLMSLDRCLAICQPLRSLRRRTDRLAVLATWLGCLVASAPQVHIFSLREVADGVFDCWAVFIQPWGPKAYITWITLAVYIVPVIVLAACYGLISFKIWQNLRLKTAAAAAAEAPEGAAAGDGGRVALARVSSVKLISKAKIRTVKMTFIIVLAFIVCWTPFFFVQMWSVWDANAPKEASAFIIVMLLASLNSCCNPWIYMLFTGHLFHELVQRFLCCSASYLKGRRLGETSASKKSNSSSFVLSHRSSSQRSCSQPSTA
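Assay system: CHO-OTR cells, human receptor / Also added: oxytocin at about EC15, sub-maximal agonist stimulus / Dosing: single dose, 3.0 µM nominal final compound concentration / Incubation: 6 min pre-incubation, 100 s read / Technique: Fluo-8 calcium dye fluorescence / Read-out: % activation vs EC15 and EC100 oxytocin / Benchmarks: EC15 oxytocin low, 75 nM oxytocin high / Replicates: singlicate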
OXTR ag – human OXTR agonism; CHO-OTR cells, Fluo-8 calcium fluorescence; normalized: DMSO 0%, oxytocin 100%; P30559; hit rate 0.32% among 320,000; activation, % at 3 µM;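 active means activation above the mean of all tested compounds plus 3 SD, cutoff set per screening run, cut at about 20% in these data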;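 further: peak over basal fluorescence ratio from a 100 s FLIPR kinetic read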
TAAR1 ag confirm – confirmation of human TAAR1 agonists. shares compounds with TAAR1 agonist. CHO RD-HGA16 TAAR1, Fluo-8 calcium fluorescence; scaled: DMSO 0%, maximal phenethylamine 100%. activation, % at 3 µM. hit rate 82% among 2,400. AID 651783;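 active means activation above a cutoff set at the run's mean compound activation plus 3 SD, cut at about 39% in these data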
Ga16 nonsel ag – nonselective agonist in parental cells, TAAR1 agonist counter-screen. hit rate 50% among 2,400. shares compounds with TAAR1 agonist. CHO-Ga16 parental, Fluo-8 calcium fluorescence; normalized to maximal ATP response, DMSO zero. activation, % at 3 µM;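 active means activation above the run cutoff, the mean activation over all tested wells plus 3 SD, cut at about 12% in these data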;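 further: 0% = DMSO wells and 100% = maximal ATP response on the peak over basal ratio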
TAAR1 desens – human TAAR1 agonist that also desensitizes the receptor; shares compounds with TAAR1 agonist; CHO RD-HGA16 hTAAR1, Fluo-8 calcium, beta-PEA response inhibition; inhibition, % at 3 µM; hit rate 46% among 2,400; AID 651951;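 active means inhibition above the run cutoff, the mean inhibition of all test compounds plus 3 SD, cut at about 49% in these data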;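 further: beta-PEA stimulus applied at its EC80; loss of beta-PEA calcium signal after compound pretreatment read as receptor desensitization; 0% = DMSO with beta-PEA at EC80 and 100% = DMSO alone without agonist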
Ga16 antag count – nonselective Ga16 antagonist in TAAR1 agonist counter-screen; hit rate 39% among 2,400; CHO-Ga16 ATP-induced calcium, Fluo-8 fluorescence; inhibition, % at 3 µM; shares compounds with TAAR1 agonist;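 active means inhibition above the plate's mean compound inhibition plus 3 SD, computed per plate, cut at about 22% in these data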;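 further: 0% = EC80 ATP with DMSO and 100% = DMSO wells without ATP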
* marks the source's active call; other numbers are inactive results; . = no result shown. An excerpt weighted towards active compounds, which were near 2.3% of everything screened.

SMILES	TAAR1 antag	TAAR1 agonist	V1R ag counter	OXTR potentiate	OXTR ag	TAAR1 ag confirm	Ga16 nonsel ag	TAAR1 desens	Ga16 antag count
CC1CC(C)CN(C(=O)c2cc(S(=O)(=O)N3CCCCC3)ccc2Cl)C1 (centres undefined)	-5	1	-1	-4	-2	.	.	.	.
Cc1cc(C)cc(-n2c(C)cc(/C=N/NC(=O)CSc3ncccn3)c2C)c1	27	45*	1	-18	5	50*	32*	55*	33*
CC(=O)Nc1cccc(-c2cc(NC=O)c3ncc(-c4cccc(C(C)=O)c4)n3c2)c1	26	7	.	.	.	.	.	.	.
O=C1C(Cc2ccccc2)Nc2ncnc(N3CCc4ccccc4C3)c2N1Cc1ccc(Cl)cc1 (centres undefined)	.	.	-1	-13	0	.	.	.	.
COc1cccc(CN(C)C(=O)c2cc(-c3ccc(F)cc3)nc3ccccc23)c1	.	.	2	-4	-1	.	.	.	.
Cc1ccc(/C=N\Nc2cn[nH]c(=O)c2Cl)cc1	-2	41*	-1	-1	-2	62*	0	24	9
Cc1ccccc1N=C(NOCc1ccc(Cl)cc1Cl)c1nonc1N	47	0	1	-9	2	.	.	.	.
COc1ccc(C2C(C(=O)c3cccs3)=C(O)C(=O)N2c2nnc(C)s2)cc1OC (centres undefined)	.	.	1	2	2	.	.	.	.
O=C(CCN1CCC(c2ccccc2)C1)c1cccs1 (centres undefined)	92*	100*	0	3	0	100*	8	95*	6
COc1ccc(CCNC(=O)/C=C/C(=O)O)cc1	30	62*	0	-15	0	81*	2	50*	5
COc1ccc(OC(C)C(=O)Nc2ccc([N+](=O)[O-])cc2)cc1 (centres undefined)	14	17	6	-15	3	.	.	.	.
CCOC(=O)/C(C#N)=C/C=C1\C=Cc2ccccc2N1CC	11	17	5	-1	7	.	.	.	.
COc1ccccc1CNC(=O)COC(=O)CCC(=O)c1cccs1	-6	0	0	-7	0	.	.	.	.
O=C(N/N=C/c1ccc(OCc2ccc(F)cc2)cc1)c1ccccc1	5	43*	1	-17	6	18	3	-1	0
Cc1cc(/C=N/NC(=O)CC2(C)OCCO2)c(C)n1-c1cc(Cl)cc(Cl)c1	4	72*	0	-14	15	84*	50*	5	1
O=C(/C=C(\Nc1ccc(F)cc1)c1ccccc1)c1ccccc1	19	-1	.	.	.	.	.	.	.
CCCCn1cnc2c(c(-c3ccccc3)c(-c3ccccc3)n2Cc2ccco2)c1=N	-13	35	9	-13	10	.	.	.	.
COc1ccccc1NC(=O)CN1CCN(CC(=O)Nc2ccc(F)cc2F)CC1	-13	-2	.	.	.	.	.	.	.
C[C@@H]1CC[C@]2(C(=O)O[C@@H]3O[C@H](CO)[C@@H](O)[C@H](O)[C@H]3O)CC[C@]3(C)C(=CCC4[C@@]5(C)CC[C@H](O[C@@H]6OC[C@H](O)[C@H](O[C@@H]7O[C@H](CO)[C@@H](O)[C@H](O)[C@H]7O)[C@H]6O)C(C)(C)C5CC[C@]43C)C2[C@]1(C)O (some centres undefined)	11	0	1	8	2	.	.	.	.
Clc1ccc(CSc2ncnc3c2ncn3C2CCCCO2)cc1 (centres undefined)	37	64*	.	.	.	15	11	10	14
CN1C(=O)Cc2cc(S(=O)(=O)NCCc3ccccc3)ccc21	-6	17	1	-6	2	.	.	.	.
CCOC(=O)N[C@@H](Cc1cccnc1)C(=O)N1CCC[C@H]1C(=O)NCCc1ccccc1Cl	61*	67*	.	.	.	89*	5	86*	5
CSCc1c(C(=O)OCC(=O)NC2CCCCC2)oc2ccccc12	-18	4	-1	-9	-1	.	.	.	.
CC1CN(C(=O)CCNC(=O)c2ccc(Cl)cc2)CC(C)O1 (centres undefined)	-5	0	0	-1	-1	.	.	.	.
Cc1ccc(OCC(=O)N/N=C\c2cccn2C)c([N+](=O)[O-])c1	15	4	7	-14	7	.	.	.	.
SMILES	TAAR1 antag	TAAR1 agonist	V1R ag counter	OXTR potentiate	OXTR ag	TAAR1 ag confirm	Ga16 nonsel ag	TAAR1 desens	Ga16 antag count
CC(C)CNC(=O)c1ccccc1-c1ccccc1C(=O)O	3	54*	-1	-12	0	7	5	-2	7
CC(C)(C)C(=O)c1sc2nc(-c3cccs3)cc(C(F)(F)F)c2c1N	27	11	4	-5	3	.	.	.	.
CCOc1ccc(NS(=O)(=O)c2ccc(NC(=S)NC(=O)C(C)C)cc2)cc1	14	59*	8	-17	9	42*	20*	9	17
CC(=O)C1=C(O)CCC1=NCCc1ccccc1	-8	1	0	-6	0	.	.	.	.
O=C(O)CCC(=O)NCC1OCCc2ccccc21 (centres undefined)	7	54*	1	-3	0	16	2	13	8
O=C(O)c1ccc(/C=N/Nc2ccc(F)cc2F)cc1	21	88*	2	-9	6	44*	21*	12	12
COc1cc(S(=O)(=O)NCc2ccncc2)ccc1Br	5	2	13	-10	8	.	.	.	.
COc1ccc(N2CC(C(=O)N[C@@H](C)C(=O)NCCc3ccccc3)CC2=O)cc1 (some centres undefined)	-33	62*	0	-4	0	48*	-1	5	0
O=C(NCCc1ccc(F)cc1)c1coc(=O)c(Br)c1	35	68*	0	-11	0	66*	1	16	8
CC1Cn2c(nc(=O)c3c2NCN(CCc2ccccc2)C3)S1 (centres undefined)	4	53*	1	1	0	46*	6	7	3
CCOc1ccc(-c2c(C(=O)N/N=C(\C)c3ccccc3OC)nnn2-c2nonc2N)cc1	-19	5	0	-19	-1	.	.	.	.
CC(=O)c1cccc(NC(=S)NC(=O)CC(C)C)c1	9	3	1	-3	-1	.	.	.	.
